# Reference: ChEMBL document CHEMBL4765448, “Multiple biological active 4-aminopyrazoles containing trifluoromethyl and their 4-nitroso-precursors: Synthesis and evaluation” (Eur J Med Chem, 2020)
# The source made the active and inactive calls. The calls are words filed in the database; no cut-off is given here.
# Legend:
# Neisseria gonorrhoeae = test: Antibacterial activity against Neisseria gonorrhoeae; type: functional
# Escherichia coli = test: Antibacterial activity against Escherichia coli; type: functional
# Klebsiella pneumoniae = test: Antibacterial activity against Klebsiella pneumoniae; type: functional
# Citrobacter braakii = test: Antibacterial activity against Citrobacter braakii; type: functional
# Proteus vulgaris = test: Antibacterial activity against Proteus vulgaris; type: functional
# Serratia marcescens = test: Antibacterial activity against Serratia marcescens; type: functional
# Shigella flexneri = test: Antibacterial activity against Shigella flexneri; type: functional
# Pseudomonas aeruginosa = test: Antibacterial activity against Pseudomonas aeruginosa; type: functional
# Streptococcus pyogenes = test: Antibacterial activity against Streptococcus pyogenes; type: functional
# Staphylococcus aureus [1] = test: Antibacterial activity against Staphylococcus aureus; type: functional
# Trichophyton rubrum = test: Antifungal activity against Trichophyton rubrum; type: functional
# Nannizzia gypsea = test: Antifungal activity against Trichophyton gypseum; type: functional
# Trichophyton tonsurans = test: Antifungal activity against Trichophyton tonsurans; type: functional
# Trichophyton violaceum = test: Antifungal activity against Trichophyton violaceum; type: functional
# [2] = tested on: Trichophyton interdigitale; test: Antifungal activity against Trichophyton mentagrophytes var. interdigitale; type: functional
# Epidermophyton floccosum = test: Antifungal activity against Epidermophyton floccosum; type: functional
# Microsporum canis = test: Antifungal activity against Microsporum canis; type: functional
# Candida albicans = test: Antifungal activity against Candida albicans; type: functional
# [3] = Drug metabolism assessed as nitric oxide release in presence of rat plasma by Griess reagent based assay; type: cell-free
# [4] = Drug metabolism assessed as nitric oxide release in absence of rat plasma by Griess reagent based assay; type: cell-free
# [5] = Antioxidant activity assessed as trolox equivalent of ABTS radical scavenging activity measured after 1 hr by UV-vis spectrophotometric method; type: functional
# Summary of the method: (§1)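 ABTS cation-radical decolorization was read spectrophotometrically as the fall in absorbance after 1 h. Trolox was the reference. TEAC was taken as the ratio of concentration-response slopes, test/Trolox, and IC50 was also derived. Data are mean ± SEM, n = 3.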
# [6] = Antioxidant activity assessed as AAPH scavenging activity by measuring residual fluorescence at 10 uM measured at 1 min interval for 30 mins by ORAC fluorescein assay relative to control; type: functional
# Summary of the method: (§2)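 ORAC-FL assay with fluorescein as the probe and AAPH as the peroxyl radical generator. The loss of fluorescence over time was followed, and the result is given as % fluorescence restored at 10 and 50 µM. Each value is the mean of two independent experiments.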
# [7] = Antioxidant activity assessed as AAPH scavenging activity by measuring residual fluorescence at 50 uM measured at 1 min interval for 30 mins by ORAC fluorescein assay relative to control; type: functional; summary of the method: as §2
# Erythrocyte [8] = test: Antioxidant activity in human erythrocytes assessed as protection against AAPH-induced hemolysis at 50 uM preincubated for 20 mins followed by AAPH addition and measured after 2 hrs by spectrophotometric method relative to control; type: functional; conditions: time 140 min, 2.333 h
# Summary of the method: (§3)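 Erythrocyte hemolysis assay with AAPH as the free-radical initiator, testing 50 and 400 µM. Results are expressed as relative protection of membranes against oxidative damage, each the mean of two independent experiments.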
# Erythrocyte [9] = test: Antioxidant activity in human erythrocytes assessed as protection against AAPH-induced hemolysis at 400 uM preincubated for 20 mins followed by AAPH addition and measured after 2 hrs by spectrophotometric method relative to control; type: functional; conditions: time 140 min, 2.333 h; summary of the method: as §3
# HeLa = test: Cytotoxicity against human HeLa cells; type: functional, cell-based; conditions: for IC50: Homo sapiens, HeLa, read-out: IC50
# NHDF = test: Cytotoxicity against HDF cells; type: cell-based, Homo sapiens
# [10] = Selectivity index, ratio of IC50 for HDF cells to IC50 for human HeLa cells; type: toxicity; conditions: HDF cells versus HeLa cells, read-out: Ratio IC50
# Rattus norvegicus [11] = test: Antiinflammatory activity in rat model of carrageenan-induced paw edema assessed as inhibition of hind paw swelling at 15 mg/kg, ip measured after 1 hr relative to control; type: functional
# Rattus norvegicus [12] = test: Antiinflammatory activity in rat model of carrageenan-induced paw edema assessed as inhibition of hind paw swelling at 15 mg/kg, ip measured after 3 hrs relative to control; type: functional
# Rattus norvegicus [13] = test: Analgesic activity in rat assessed as prolongation of latency period at 15 mg/kg, ip measured after 1 hr by hot-plate test relative to control; type: functional
# Summary of the method: (§4)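 Hot-plate test in rats. Compounds were given by intraperitoneal injection. Latency was read at 1 h and, for some compounds, also at 2 h after dosing. Results are expressed as % prolongation of the latent period versus vehicle-treated control. Significance was given as p-values.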
# Rattus norvegicus [14] = test: Antiinflammatory activity in rat model of carrageenan-induced paw edema assessed as inhibition of hind paw swelling at 15 mg/kg, ip measured after 5 hrs; type: functional, organism-based
# [15] = Acute toxicity in mouse at 150 mg/kg, ip administered as single dose; type: organism-based; conditions: in vivo
# Summary of the method: (§5)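 Mice, single intraperitoneal dose, following OECD Guideline for testing of chemicals; three mice per dose level; doses tested 10–300 mg/kg. Read-out is the number of survivors out of 3, used to estimate the expected LD50 range.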
# [16] = tested on: Mycobacterium tuberculosis; test: Antitubercular activity against Mycobacterium tuberculosis H37Rv; type: functional
# Summary of the method: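 Mycobacterium tuberculosis strain H37Rv; minimum inhibitory concentration (MIC) taken as the lowest level needed to inhibit bacterial growth; isoniazid and pyrazinamide served as reference drugs.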
# Staphylococcus aureus [17] = test: Antibacterial activity against methicillin resistant Staphylococcus aureus; type: functional
# [18] = Antioxidant activity assessed as ABTS radical scavenging activity measured after 1 hr by UV-vis spectrophotometric method; type: functional; summary of the method: as §1
# Rattus norvegicus [19] = test: Analgesic activity in rat assessed as prolongation of latency period at 15 mg/kg, ip measured after 2 hrs by hot-plate test relative to control; type: functional; summary of the method: as §4
# [20] = Acute toxicity in mouse at 300 mg/kg, ip administered as single dose; type: organism-based; conditions: in vivo; summary of the method: as §5
# [21] = Acute toxicity in ip dosed mouse administered as single dose; type: organism-based; conditions: in vivo; summary of the method: as §5
# [22] = Acute toxicity in mouse at 75 mg/kg, ip administered as single dose; type: organism-based; conditions: in vivo; summary of the method: as §5
# [23] = Acute toxicity in mouse at 10 mg/kg, ip administered as single dose; type: organism-based; conditions: in vivo; summary of the method: as §5
Compound,MIC (Neisseria gonorrhoeae),MIC (Escherichia coli),MIC (Klebsiella pneumoniae),MIC (Citrobacter braakii),MIC (Proteus vulgaris),MIC (Serratia marcescens),MIC (Shigella flexneri),MIC (Pseudomonas aeruginosa),MIC (Streptococcus pyogenes),MIC (Staphylococcus aureus [1]),MIC (Trichophyton rubrum),MIC (Nannizzia gypsea),MIC (Trichophyton tonsurans),MIC [2],MIC (Epidermophyton floccosum),MIC (Microsporum canis),Activity [5],fold change (FC) (Erythrocyte [8]),fold change (FC) (Erythrocyte [9]),Activity (Rattus norvegicus [14]),other results
Cn1nc(C(F)(F)F)c(N=O)c1-c1ccccc1,62.5 µg/mL,> 500 µg/mL,> 500 µg/mL,> 500 µg/mL,> 500 µg/mL,> 500 µg/mL,> 500 µg/mL,> 500 µg/mL,> 500 µg/mL,> 500 µg/mL,12.5 µg/mL,25 µg/mL,3.12 µg/mL,12.5 µg/mL,0.38 µg/mL,100 µg/mL,0.01 equiv,1,1.02,Active,"MIC (Trichophyton violaceum): 6.25 µg/mL; MIC (Candida albicans): inactive; Drug metabolism [3]: Metabolite detected; Drug metabolism [4]: Metabolite not detected; Activity [6]: 3%; Activity [7]: 16.1%; Activity (HeLa): Dose-dependent effect; IC50 (HeLa): 63.9 µM; IC50 (NHDF; Homo sapiens, NHDF, read-out: IC50): 49.5 µM; selectivity ratio [10]: 0.77; inhibition (Rattus norvegicus [11]): inactive; inhibition (Rattus norvegicus [12]): inactive; Activity (Rattus norvegicus [13]): 80.2%; Activity [15]: Non-Toxic"
Cc1[nH]nc(C(F)(F)F)c1N=O,15.6 µg/mL,250 µg/mL,500 µg/mL,250 µg/mL,31.2 µg/mL,250 µg/mL,250 µg/mL,500 µg/mL,7.8 µg/mL,31.2 µg/mL,25 µg/mL,50 µg/mL,50 µg/mL,50 µg/mL,50 µg/mL,25 µg/mL,inactive,–,–,Active,MIC [16]: 1.62 µg/mL; MIC (Staphylococcus aureus [17]): 62.5 µg/mL; MIC (Candida albicans): 50 µg/mL; Activity (HeLa): Dose-dependent effect; IC50 (HeLa): 61.6 µM; IC50 (NHDF; nhdf): Not Active; selectivity ratio [10]: > 1.62; Activity [15]: Toxic
Nc1c(C(F)(F)F)n[nH]c1-c1ccccc1,–,–,–,–,–,–,–,–,–,–,–,–,–,–,–,–,–,1.1,0.02,–,IC50 [18]: 14.1 µM; Activity (Rattus norvegicus [13]): 56.7%; Activity (Rattus norvegicus [19]): 66.7%; Activity [15]: Non-Toxic
CS(=O)(=O)c1ccc(N2N=C(c3ccccc3)/C(=N\O)C2(O)C(F)(F)F)cc1 (stereo unspecified),–,–,–,–,–,–,–,–,–,–,–,–,–,–,–,–,0.16 equiv,1.03,1.14,Active,IC50 [18]: 169 µM; Activity [6]: 30.6%; Activity [7]: 49.1%; inhibition (Rattus norvegicus [11]): inactive; inhibition (Rattus norvegicus [12]): inactive; Activity (Rattus norvegicus [13]): 53.7%; Activity (Rattus norvegicus [19]): 44.3%; Activity [20]: Non-Toxic; LD50 [21]: > 300 mg/kg
Nc1c(C(F)(F)F)n[nH]c1-c1cccs1,–,–,–,–,–,–,–,–,–,–,–,–,–,–,–,–,–,1.11,0.01,–,IC50 [18]: 17.6 µM; Activity [22]: Toxic; Activity [23]: Non-Toxic
O=Nc1c(C(F)(F)F)n[nH]c1-c1cccs1,62.5 µg/mL,250 µg/mL,500 µg/mL,250 µg/mL,31.2 µg/mL,250 µg/mL,500 µg/mL,> 500 µg/mL,7.8 µg/mL,15.6 µg/mL,12.5 µg/mL,50 µg/mL,50 µg/mL,50 µg/mL,50 µg/mL,25 µg/mL,0.02 equiv,1.18,1.12,Active,MIC [16]: 3.1 µg/mL; MIC (Staphylococcus aureus [17]): 62.5 µg/mL; MIC (Candida albicans): 50 µg/mL; Drug metabolism [4]: Metabolite not detected; Activity [6]: -56.2%; Activity [7]: -98.7%; Activity [22]: Toxic
